TAAR1 antagonist: human TAAR1 antagonists, primary screen, Fluo-8 calcium fluorescence, CHO RD-HGA16 cells. Trace amine-associated receptor 1 (Homo sapiens), Q96RJ0. AID 624466, 2012. hit rate 1.5% among 360,000. antagonist. inhibition, % at 3 µM;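 active means inhibition above a per-plate cutoff, the mean inhibition of test compounds on that plate plus 3 SD, cut at about 49% in these data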;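 further: 0% = DMSO plus EC80 beta-PEA response and 100% = DMSO alone without agonist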
Target sequence (Q96RJ0 whole entry, looked up): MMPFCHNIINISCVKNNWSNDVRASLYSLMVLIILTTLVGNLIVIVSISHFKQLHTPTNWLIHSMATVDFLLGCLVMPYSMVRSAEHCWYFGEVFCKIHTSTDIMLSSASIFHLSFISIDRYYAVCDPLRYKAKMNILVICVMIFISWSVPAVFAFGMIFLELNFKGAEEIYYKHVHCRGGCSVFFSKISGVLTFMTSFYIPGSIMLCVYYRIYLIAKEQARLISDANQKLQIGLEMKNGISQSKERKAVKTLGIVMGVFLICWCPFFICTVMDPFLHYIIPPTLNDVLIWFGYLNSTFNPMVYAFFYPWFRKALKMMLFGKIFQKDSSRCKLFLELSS
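System: RD-HGA16 CHO cells with stable hTAAR1 and Gα16 | Probe or stimulus: EC80 β-phenethylamine stimulus | Dosing: 3 µM, single point | Times: Dye loading 75 min at 37 °C, then 30 min room temperature | Measured by: Fluo-8 calcium-sensitive fluorescence | Read-out basis: % inhibition of agonist calcium response | Replicates: n of 1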
GPR7 antagonist: GPR7 receptor antagonists, primary screen, cell-based, fluorescence, single concentration | hit rate 1.1% among 290,000 | Neuropeptides B/W receptor type 1 (Homo sapiens), P48145 | GPR7-expressing cells, fluorescence antagonist assay | inhibition, % at 4.4 µM; in the data active means inhibition above about 16%, passing the limit was not always enough;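 further: cells stimulated with the agonist NPW; 0% = agonist with vehicle and 100% = vehicle without agonist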
OX1R antag-1: antagonists of human orexin 1 receptor (OX1R). hit rate 1.8% among 330,000. OX1R-expressing cells, FRET antagonist read-out. AID 485270, 2010. inhibition, % at 6.6 µM. Orexin/Hypocretin receptor type 1 (Homo sapiens), O43613; in the data active means inhibition mostly above about 38%, no sharp cut-off; inactive means mostly below about 40%;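 further: 0% = agonist challenge alone and 100% = reference antagonist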
Target sequence (O43613 whole entry, looked up): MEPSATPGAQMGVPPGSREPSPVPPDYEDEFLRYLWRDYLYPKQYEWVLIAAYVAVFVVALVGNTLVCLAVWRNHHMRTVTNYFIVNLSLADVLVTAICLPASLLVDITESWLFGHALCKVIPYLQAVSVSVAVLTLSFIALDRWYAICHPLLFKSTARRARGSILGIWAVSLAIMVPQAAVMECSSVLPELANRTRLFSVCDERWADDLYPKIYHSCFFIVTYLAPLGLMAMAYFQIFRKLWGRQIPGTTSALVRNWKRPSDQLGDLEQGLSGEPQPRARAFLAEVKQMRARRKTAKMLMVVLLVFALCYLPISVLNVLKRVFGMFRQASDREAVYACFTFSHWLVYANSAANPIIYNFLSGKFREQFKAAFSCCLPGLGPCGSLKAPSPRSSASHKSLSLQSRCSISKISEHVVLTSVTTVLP
OX1R antag-2: OX1R (HCRTR1) antagonists, primary screen, fluorescence, CHO/OX1R cells, Fluo-8 calcium, orexin A. Fluo-8 calcium fluorescence. hit rate 0.43% among 330,000. AID 434989, 2010. Orexin/Hypocretin receptor type 1 (Homo sapiens), O43613. inhibition, % at 5 µM;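 active means inhibition above its plate's threshold, mean inhibition of all tested compounds on the plate plus 3 SD, cut at about 37% in these data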;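 further: 0% = orexin A challenge wells and 100% = SB-334867-A antagonist wells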
CHO parental Ca: ATP-evoked calcium signal inhibitors, parental CHO, primary screen, counter-screen for OX1R antagonist project, cell-based, fluorescence, Fluo-8 calcium dye. parental CHO-K1, ATP-induced calcium, Fluo-8 fluorescence. inhibition, % at 5.6 µM. hit rate 0.63% among 330,000. AID 463079, 2010;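 active means inhibition above that plate's mean sample inhibition plus 3 SD, cut at about 26% in these data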;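 further: 0% = ATP-challenged DMSO wells and 100% = DMSO wells without ATP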
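material = parental CHO cells | also added = ATP as calcium-mobilizing challenge | dosing = single point at 5.6 µM | detection = intracellular calcium via Fluo-8 no-wash fluorescent dye | read-out = % inhibition | benchmarks = low control ATP plus DMSO, high control DMSO only | repeats = one well per compound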
TAAR1 ag: human TAAR1 agonists, primary screen, Fluo-8 calcium fluorescence, CHO RD-HGA16 cells; Trace amine-associated receptor 1 (Homo sapiens), Q96RJ0; vehicle wells 0%, saturating PEA agonist 100%; activation, % at 3 µM; hit rate 0.99% among 360,000;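 active means activation above the mean activation of all test compounds in the run plus 3 SD, cut at about 38% in these data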
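Benchmarks: low control DMSO, high control PEA (EC100); System: CHO RD-HGA16 cells carrying human TAAR1 plus Gα16; Detection: Fluo-8 fluorescence, 5 s baseline then 140 s kinetic read; Schedule: 17-24 h plating, Fluo-8 75 min 37 °C, 30 min RT; Read-out basis: % activation from peak over basal fluorescence ratio, DMSO-to-PEA scaled.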
GPR7 antag conf: GPR7 receptor antagonists, confirmation, cell-based, fluorescence, single concentration; shares compounds with GPR7 antagonist; GPR7-expressing cells, calcium fluorescence antagonist mode; inhibition, % at 4.4 µM; hit rate 52% among 2,400; AID 1952, 2009; in the data active means inhibition above about 24%;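 further: stimulated with the GPR7 agonist NPW; 0% = agonist plus vehicle and 100% = vehicle alone without agonist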
MCHR1 antag: MCHR1 antagonists in cells, counter-screen for GPR7 antagonist project, cell-based, fluorescence, human | MCHR1-expressing cells, fluorescence antagonist assay | shares compounds with GPR7 antagonist | hit rate 62% among 2,400 | AID 2148, 2009 | inhibition, % at 4.4 µM;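 further: 0% = vehicle with agonist and 100% = vehicle without agonist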
OX1R Ca confirm: OX1R (HCRTR1) antagonists, confirmation, fluorescence, CHO/OX1R cells, Fluo-8 calcium, orexin A | shares compounds with OX1R antag-2 | orexin A calcium Fluo-8 fluorescence | inhibition, % at 5 µM | hit rate 38% among 1,100 | AID 492963, 2010; in the data active means inhibition above about 29%;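 further: 0% = agonist challenge alone and 100% = reference antagonist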
CHO Ca triplic: ATP-evoked calcium inhibition in parental CHO, counter-screen for OX1R antagonist project, cell-based, fluorescence, CHO-K1, triplicate | shares compounds with OX1R antag-2 | inhibition, % at 5.6 µM | hit rate 9.3% among 1,100 | ATP-induced calcium, Fluo-8 fluorescence;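 active means inhibition above a per-plate limit, the mean inhibition of that plate's test compounds plus 3 SD, cut at about 25% in these data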;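 further: 0% = ATP challenge with DMSO and 100% = DMSO without ATP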
OX1R HTRF confirm: OX1R (HCRTR1) antagonists, confirmation, cell-based, HTRF. shares compounds with OX1R antag-1. OX1R-expressing cells, HTRF antagonist assay. inhibition, % at 6.6 µM. hit rate 49% among 1,800; in the data active means inhibition above about 55%;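 further: CHO cells expressing OX1R stimulated with orexin A at about EC80; 0% = agonist challenge alone and 100% = reference antagonist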
CHO-K1 HTRF: signal inhibition in parental CHO-K1 cells, counter-screen for OX1R antagonist project, cell-based, HTRF | hit rate 48% among 1,800 | inhibition, % at 6.6 µM | shares compounds with OX1R antag-1 | HTRF counterscreen; in the data active means inhibition above about 17%;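 further: 0% = agonist challenge with vehicle and 100% = vehicle alone without agonist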
TAAR1 nonsel count: nonselective antagonists in TAAR1 counter-screen cells, counter-screen for hTAAR1 antagonist project, cell-based, fluorescence, calcium | hit rate 77% among 2,400 | shares compounds with TAAR1 antagonist | inhibition, % at 3 µM | AID 651780, 2012 | counterscreen cell line, antagonist mode;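 further: CHO-Ga16 host cells stimulated with ATP at an EC80 level; 0% = agonist EC80 plus vehicle and 100% = vehicle without agonist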
TAAR1 antag conf: human TAAR1 antagonists, retest of hits, confirmation, cell-based, fluorescence; shares compounds with TAAR1 antagonist; TAAR1-expressing cells, fluorescence antagonist read-out; inhibition, % at 3 µM; hit rate 40% among 2,400; AID 651785, 2012; in the data active means inhibition above about 49%;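 further: CHO-Ga16 host cells challenged with agonist PEA near its EC80; 0% = agonist at EC80 plus vehicle and 100% = vehicle with no agonist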
Ga16 ag counter: calcium activation in Ga16-expressing cells, counter-screen for TAAR1 antagonist project, cell-based, fluorescence | AID 651953, 2012 | hit rate 18% among 2,400 | shares compounds with TAAR1 antagonist | agonist counterscreen | activation, % at 3 µM; in the data active means activation above about 12%;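 further: 0% = vehicle wells and 100% = saturating stimulus response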
TAAR1 ag counter: TAAR1 activation by candidate antagonists – cell-based, fluorescence, counter-screen for TAAR1 antagonist project. shares compounds with TAAR1 antagonist. hTAAR1 cell line, agonist mode. activation, % at 3 µM. hit rate 2% among 2,400. AID 651955, 2012; in the data active means activation above about 37%;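 further: CHO cells stably expressing TAAR1 with calcium dye readout; 0% = DMSO vehicle and 100% = full agonist response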
Active calls of the source: *; x = not tested or not shown; ! = not active in a repeat. Shown are actives, neighbours in structure and some others; about 4.6% of the full set was active somewhere. Unless noted, no stated cut-off is given here; in the data, active means inhibition above about 22%; inactive means the rest.

SMILES	TAAR1 antagonist	GPR7 antagonist	OX1R antag-1	OX1R antag-2	CHO parental Ca	TAAR1 ag	GPR7 antag conf	MCHR1 antag	TAAR1 nonsel count	TAAR1 antag conf	Ga16 ag counter	TAAR1 ag counter	others
CN1/C(=C\C(=O)COC(=O)Cn2nnc(-c3ccccc3)n2)C(C)(C)c2ccccc21	52*	26*	31	37	54*	9	18	38*	44*	39	7	0
CC(=O)N1CCN(S(=O)(=O)c2cccc(C(=O)OCc3ccc(C(C)(C)C)cc3)c2)CC1	38	x	x	x	x	17	x	x	x	x	x	x
CC(=O)NC(C)C(=O)OCC(=O)Nc1ccc(Br)cc1 (centres undefined)	-6	10	11	36	1	19	x	x	x	x	x	x	OX1R Ca confirm=2;CHO Ca triplic=4
COc1ccccc1N(CC(=O)NC1CCCC1)C(=O)c1oc(C(C)(C)C)cc1C	9	44*	52*	41*	-24	20	37*	48*	x	x	x	x	OX1R Ca confirm=20;CHO Ca triplic=3;OX1R HTRF confirm=64*;CHO-K1 HTRF=1
CN(Cc1c(C(=O)N/N=C/c2cccc(F)c2)nnn1-c1nonc1N)c1ccccc1	25	8	57*	49	-7	5	x	x	x	x	x	x	OX1R Ca confirm=33*;CHO Ca triplic=-6;OX1R HTRF confirm=77*;CHO-K1 HTRF=4
COc1ccc(OC)c(-c2csc(NC(=O)C3COc4ccccc4O3)n2)c1 (centres undefined)	41	-6	26	-39	-7	0	x	x	x	x	x	x
O=C(c1ccco1)N(CCC(c1ccccc1)c1ccco1)Cc1ccc(F)cc1 (centres undefined)	x	17	1	4	6	x	x	x	x	x	x	x
CC(O)(c1cccnc1)c1nc(-c2cccc(C#N)c2)cs1 (centres undefined)	-4	x	x	x	x	1	x	x	x	x	x	x
Cc1c(C(=O)N2CCN(c3ccc(F)cc3)CC2)sc2ncnc(N3CCN(c4ccccn4)CC3)c12	70*	23*	26	-8	-2	10	16	70*	29*	47	9	8
COc1cc(-c2noc(C)c2/C=C/c2cccc([N+](=O)[O-])c2)cc(OC)c1OC	74*	35*	17	0	-7	11	46*	65*	28*	42	2	0
CCOC(=O)C1CCN(C(=O)CSCc2nc(-c3ccc(OCC)cc3)oc2C)CC1	25	-8	42	29	17	7	x	x	x	x	x	x	OX1R Ca confirm=-2;CHO Ca triplic=16
COCCCNC(=O)/C=C1\Sc2ccccc2N(Cc2ccccc2F)C1=O	-7	x	86*	4	-19	2	x	12	x	x	x	x	OX1R HTRF confirm=77*;CHO-K1 HTRF=3
CN(C)S(=O)(=O)Oc1ccsc1C(=O)Nc1cccc(Cl)c1	18	-4	3	-1	-4	-1	x	x	x	x	x	x
O=S(=O)(NC1CC1)c1ccc(S(=O)(=O)N2CCCc3ccccc32)cc1	43	22*	37*	82*	1	4	30*	28*	x	x	x	x	OX1R Ca confirm=60*;CHO Ca triplic=5;OX1R HTRF confirm=62*;CHO-K1 HTRF=-1
O=C1CCCc2[nH]c3cccc(/C(=C/c4ccccc4)c4ccccc4)c3c21	16	-7	48	39	4	5	x	x	x	x	x	x	OX1R Ca confirm=19;CHO Ca triplic=0
CC(C)(C)C(=O)Nc1ccc(Sc2ccc([N+](=O)[O-])cc2)cc1	91*	25*	26	24	10	6	23	69*	49*	60*	8	2
O=C(/C=C/c1ccc([N+](=O)[O-])cc1)N1CCN(Cc2ccccc2)CC1	-2	27	37	-6	4	2	x	x	x	x	x	x
CC(C)Cc1ccc(C(C)/C=C2/CCC(CN3CCCCC3)C2=O)cc1 (centres undefined)	12	x	x	x	x	4	x	x	x	x	x	x
O=C(Nc1nc(-c2ccc(S(=O)(=O)N3CCOCC3)cc2)cs1)c1ccccc1	59*!	34*	16	0	-3	13	61*	76*	28*	50*	11	6
CCOC(=O)c1ccc(NC(=O)c2cccc(S(=O)(=O)N3CCOCC3)c2)cc1	62*	24*	46	28	33*	23	21	75*	34*	48	14*	12
CCOC(=O)c1nn(-c2ccccc2C)c(=O)c(C#N)c1C	9	29*	127*	-6	2	5	-12	3	x	x	x	x	OX1R HTRF confirm=65*;CHO-K1 HTRF=43*
O=C(Nc1ccc(Br)cc1)c1cccc(N2C(=O)C3C4C=CC(C4)C3C2=O)c1 (centres undefined)	37	-3	16	-34	-18	10	x	x	x	x	x	x
CCOC(=O)c1cc(-c2ccccc2)nc2c1c(C)nn2-c1ccccn1	53*	46*	7	-36	-26	16	28*	34*	22*	28	8	14

Source: PubChem
